From ChEMBL document CHEMBL1146554, “Antioxidative meroterpenoids from the brown alga Cystoseira crinita” (J Nat Prod, 2003)
Converted amounts (≈) assume the structure as drawn. The source made the active and inactive calls. No cut-off for these calls is given here.

Legend:
[1] = system: Radical scavenging activity; test: Antioxidant activity assessed as DPPH radical scavenging activity at 6 uM after 30 mins; format: functional
Method in brief: (§1)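 Samples in EtOH (100 µL) mixed with 25 µL of 1 mM DPPH in EtOH plus 75 µL EtOH, then shaken briefly. Kept 30 min at room temperature in the dark. Absorbance read at 517 nm. % scavenging calculated against control, with blank and sample-blank corrections.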

[2] = Antioxidant activity assessed as inhibition of FeSO4-induced lipid peroxidation at 33 uM by TBARS assay; format: functional
Method in brief: (§2)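 Linolenic acid methyl ester oxidized under FeSO4 catalysis in 50 mM phosphate buffer pH 7.2 at 50 °C. BHT in ethanol added to stop further oxidation. TBARS developed with trichloroacetic and thiobarbituric acid, 60 °C for 30 min. Read A532 minus A600 background. % inhibition calculated versus uninhibited control, with blank and sample-blank corrections.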

[3] = Antioxidant activity assessed as inhibition of FeSO4-induced lipid peroxidation at 164 uM by TBARS assay; format: functional; method in brief: as §2
[4] = system: Radical scavenging activity; test: Antioxidant activity assessed as DPPH radical scavenging activity at 230 uM after 30 mins; format: functional; method in brief: as §1
[5] = system: Radical scavenging activity; test: Antioxidant activity assessed as DPPH radical scavenging activity at 23 uM after 30 mins; format: functional; method in brief: as §1
[6] = system: Aspergillus pseudoglaucus; test: Antimicrobial activity against Eurotium repens at 50 ug/disk by agar diffusion assay; format: functional, organism-based
Method in brief: (§3)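 Agar diffusion assay with discs loaded at 50 µg/disk, run against the bacteria, fungi and the green microalga Chlorella fusca.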

Escherichia coli = test: Antimicrobial activity against Escherichia coli at 50 ug/disk by agar diffusion assay; format: functional, organism-based; method in brief: as §3
Microbotryum violaceum = test: Antimicrobial activity against Microbotryum violaceum at 50 ug/disk by agar diffusion assay; format: functional, organism-based; method in brief: as §3
[7] = Antioxidant activity assessed as inhibition of FeSO4-induced lipid peroxidation at 8 uM by TBARS assay; format: functional; method in brief: as §2
[8] = system: Radical scavenging activity; test: Antioxidant activity assessed as DPPH radical scavenging activity at 115 uM after 30 mins; format: functional; method in brief: as §1
Priestia megaterium = test: Antimicrobial activity against Bacillus megaterium at 50 ug/disk by agar diffusion assay; format: functional, organism-based; method in brief: as §3
Mycotypha microspora = test: Antimicrobial activity against Mycotypha microspora at 50 ug/disk by agar diffusion assay; format: functional, organism-based; method in brief: as §3
[9] = Antioxidant activity assessed as inhibition of FeSO4-induced lipid peroxidation at 16 uM by TBARS assay; format: functional; method in brief: as §2
[10] = system: Radical scavenging activity; test: Antioxidant activity assessed as DPPH radical scavenging activity at 12 uM after 30 mins; format: functional; method in brief: as §1
[11] = Antioxidant activity assessed as inhibition of FeSO4-induced lipid peroxidation at 82 uM by TBARS assay; format: functional; method in brief: as §2
[12] = system: Radical scavenging activity; test: Antioxidant activity assessed as DPPH radical scavenging activity at 58 uM after 30 mins; format: functional; method in brief: as §1
[Chlorella] fusca = Antimicrobial activity against 'Chlorella' fusca at 50 ug/disk by agar diffusion assay; format: functional, organism-based; conditions: Scenedesmus fuscus; method in brief: as §3
[13] = Cytotoxicity against human HM02 cells; format: functional
Method in brief: (§4)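 Cytotoxicity tested on HM02 gastric adenocarcinoma, HepG2 hepatocellular carcinoma and MCF7 breast adenocarcinoma lines following NCI standards.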

HepG2 = test: Cytotoxicity against human HepG2 cells; format: functional; method in brief: as §4
[14] = Superoxide radical scavenging activity assessed as trolox equivalents by photochemiluminescence assay
Method in brief: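 Photochemiluminescence with luminol acting as photosensitizer and detection reagent, generating superoxide. Mix of 2.29 mL reagent 1 (solvent/diluent), 200 µL buffer reagent, 25 µL photosensitizer and 10 µL sample in ethanol or Trolox standard in water. Antioxidant capacity taken from the integral under the curve and expressed as Trolox equivalents.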

[15] = ABTS radical scavenging activity assessed as trolox equivalents by TEAC assay; format: physicochemical
Method in brief: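 ABTS radical cation made by passing ABTS in PBS through manganese dioxide, then filtered (0.2 µm). Diluted in 5 mM PBS pH 7.4 to A734 0.700 and preincubated 2 h at room temperature. 1 mL radical mixed with 200 µL ethanolic sample, vortexed 30 s, centrifuged. A734 of lower phase read exactly 2 min after mixing. PBS and ethanol blanks included. Trolox standards used; value is mM Trolox equivalent to 1.0 mM compound.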

MCF7 = test: Cytotoxicity against human MCF7 cells; format: functional; method in brief: as §4

Activity [15] [mmol/L] | Structure (SMILES) | Activity [1] [%] | inhibition [2] [%] | inhibition [3] [%] | Activity [4] [%] | Activity [5] [%] | Activity [6] | Activity (Escherichia coli) | Activity (Microbotryum violaceum) | inhibition [7] [%] | Activity [8] [%] | Activity (Priestia megaterium) | Activity (Mycotypha microspora) | inhibition [9] [%] | Activity [10] [%] | inhibition [11] [%] | Activity [12] [%] | Activity ([Chlorella] fusca) | Activity [14] [mmol/L] | also measured
– | CC(C)=CCC/C(C)=C/C(=O)C/C(C)=C/Cc1cc(O)cc(C)c1O | 2.6 | 22.2 | 66.8 | 94.1 | 11.2 | inactive | inactive | inactive | 9.2 | 59.1 | inactive | inactive | 19.8 | 3.7 | 43.1 | 29.8 | inactive | – | –
– | CC(C)=CCC/C(C)=C\C(=O)C/C(C)=C/Cc1cc(O)cc(C)c1O | 2.6 | 28.8 | 66.5 | 92.5 | 17.7 | – | – | – | 13.2 | 92.1 | – | – | 19.9 | 5.9 | 52.9 | 50.2 | – | – | –
– | Cc1cc(C(C)(C)C)c(O)c(C(C)(C)C)c1 | 1.2 | 49.1 | 69.3 | 35.6 | 5.6 | – | – | – | 23.1 | 22 | – | – | 35.4 | 2.9 | 63.3 | 11.8 | – | – | –
0.63 | Cc1c(C)c2c(c(C)c1O)CC[C@@](C)(CCC[C@H](C)CCC[C@H](C)CCCC(C)C)O2 [ALPHA-TOCOPHEROL] | 8.2 | 67.6 | 72.7 | 95.2 | 33.9 | – | – | – | 13.1 | 94.9 | – | – | 32.1 | 16.3 | 71.2 | 88.1 | – | 1.26 | –
0.3 | CC1=CC(=O)C=C(C/C=C(\C)CC(=O)/C=C(/C)CC/C=C(\C)Cc2cc(C)co2)C1=O | 1.1 | 24.4 | 54.4 | 38.6 | 5.5 | inactive | inactive | inactive | 11.1 | 22.8 | inactive | inactive | 16.1 | 1.8 | 38.7 | 12.2 | inactive | 1.41 | –

Structure (SMILES) | Activity [15] [mmol/L] | Activity [1] [%] | inhibition [2] [%] | inhibition [3] [%] | Activity [4] [%] | Activity [5] [%] | Activity [6] | Activity (Escherichia coli) | Activity (Microbotryum violaceum) | inhibition [7] [%] | Activity [8] [%] | Activity (Priestia megaterium) | Activity (Mycotypha microspora) | inhibition [9] [%] | Activity [10] [%] | inhibition [11] [%] | Activity [12] [%] | Activity ([Chlorella] fusca) | Activity [14] [mmol/L] | also measured
C/C(=C\C(=O)C/C(C)=C/Cc1cc(O)cc(C)c1O)CC/C=C(\C)Cc1cc(C)co1 | 0.08 | 8 | 41.2 | 74.9 | 95.4 | 24.9 | inactive | inactive | inactive | 15.1 | 95.2 | inactive | inactive | 25.8 | 12.5 | 69.3 | 65.4 | inactive | 1.06 | GI50 [13]: 0.3 mg/L (≈ 0.71 µM); LC50 [13]: 3.4 mg/L (≈ 8.05 µM); TGI [13]: 0.6 mg/L (≈ 1.42 µM); GI50 (HepG2): 1.8 mg/L (≈ 4.26 µM); LC50 (HepG2): > 10 mg/L; TGI (HepG2): 4 mg/L (≈ 9.47 µM); GI50 (MCF7): 1.3 mg/L (≈ 3.08 µM); LC50 (MCF7): 3.7 mg/L (≈ 8.76 µM); TGI (MCF7): 2.1 mg/L (≈ 4.97 µM)
